Results: paper PMC3835402 (Molecular bioSystems, 2010)
“Also recorded” adds a separate entry of the source. Blank lines part the entries; values can stand above or below the compound they belong to.

Experiments:
[1] = target: T1, endogenous ER-α (Homo sapiens, UniProt P03372); experiment: ER degradation in MCF7 cells by western blotting; type: cell-based; details: western blot; for ER level on treatment with 13 and the proteasome inhibitor epoxomicin: Fig. 4A
T1 sequence (P03372 1-595): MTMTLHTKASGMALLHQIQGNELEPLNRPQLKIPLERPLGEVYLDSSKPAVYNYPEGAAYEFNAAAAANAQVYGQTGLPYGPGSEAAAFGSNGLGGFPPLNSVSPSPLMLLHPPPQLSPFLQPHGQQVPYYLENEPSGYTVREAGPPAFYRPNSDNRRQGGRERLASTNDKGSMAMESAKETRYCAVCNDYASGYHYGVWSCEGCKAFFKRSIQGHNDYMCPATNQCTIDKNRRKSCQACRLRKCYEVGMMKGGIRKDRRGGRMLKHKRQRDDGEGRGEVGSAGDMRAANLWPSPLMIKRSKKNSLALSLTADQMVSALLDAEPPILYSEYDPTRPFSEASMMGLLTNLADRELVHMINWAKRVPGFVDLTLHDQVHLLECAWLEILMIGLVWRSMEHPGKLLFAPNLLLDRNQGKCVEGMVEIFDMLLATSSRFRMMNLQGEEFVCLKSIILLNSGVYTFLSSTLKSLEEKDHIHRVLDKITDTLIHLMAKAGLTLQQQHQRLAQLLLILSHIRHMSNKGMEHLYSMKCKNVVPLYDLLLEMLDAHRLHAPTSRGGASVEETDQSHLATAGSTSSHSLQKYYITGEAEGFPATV

[2] = system: MCF7 cells; experiment: Cell viability assay by MTS; type: cell-based, human; details: 48 hour treatment, Fig. 5B
Method in brief: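 MCF7 seeded at 5 × 10³ cells in RPMI 1640 with 10% FBS overnight, then switched to 5% charcoal-dextran FBS RPMI for 24 h before dosing. Test compound was added in DMSO vehicle for 48 h. Viability was read by MTS (CellTiter 96 AQueous One) absorbance at 490 nm. IC50 was fitted by nonlinear sigmoid dose-response regression from at least triplicate results.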

[3] = target: T2, ER (Homo sapiens, UniProt P03372); experiment: ER immunofluorescence in MCF7 cells; type: cell-based; details: ER green, DAPI blue, compared to controls, Fig. 4C
T2 sequence (P03372 1-595): T1 sequence (P03372 1-595)
Method in brief: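 MCF7 on ethanol/UV-sterilized coverslips, attached 24 h, then kept in phenol-red-free RPMI with 5% charcoal/dextran FBS. Test compound diluted in that medium, applied as for the western blots. Fixed in 4% PFA, permeabilized with 0.2% Triton X. Blocked in 10% goat serum/0.1% BSA in PBST. Anti-ER 1 h at 37°C, then Alexa Fluor 488 secondary 30 min. DAPI mount, inverted fluorescence microscopy.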

time-dependent ER degradation, treated once ([1]; between 48 and 72 hours, Fig. 3D): stable between 48 and 72 hours
ER level on treatment with 13 and the proteasome inhibitor epoxomicin [1]: proteasome-dependent
ER degradation at even lower doses ([1]; data not shown): degraded the ER most effectively
Compound: -Leu-Ala-Pro^OH-Tyr-Ile-OBzl [compound 13]
inhibition of proliferation of MCF7 cells [2]: best efficacy; also recorded: most effective

ER level by immunofluorescence [3]: does not cause ER degradation
Compound: -Leu-Ala-Nle-Leu-Tyr-Ile-OBzl [compound 17]

The remaining lines, values behind:

Compound: -Leu-Ala-Pro^OH-Tyr-Ile-OBzl [compound 12]
ER degradation, dependence on the hydroxyproline residue (pVHL recognition) ([1]; Fig. 4B (text says Fig 4C)): effectively causes ER degradation

Compound: CC[C@H](C)[C@H](NC(=O)[C@H]([C@@H](C)CC)N(C)C(C)=O)C(=O)N[C@H](C(=O)N[C@@H](CC(C)C)C(=O)[C@@]1(C)CO1)[C@@H](C)O [epoxomicin, reference compound]
ER level on treatment with 13 and the proteasome inhibitor epoxomicin [1]: accumulation of the ER
ER level by immunofluorescence [3]: causes the accumulation of the ER

Compound: -Leu-Ala-Pro^OH-Tyr-Ile-OBzl [compound 15]
ER degradation at the highest concentration examined ([1]; 50 μM, 48 hour treatment, Fig. 3B): all PROTACs but 15 showed significant ER degradation
